Laboratory results: ChEMBL document CHEMBL1121966, “(2R*,3S*)-1-[125I]Iodo-2,3-bis(4-hydroxyphenyl)pentane ([125I]iodonorhexestrol) and (2R*,3S*)-1-[77Br]Bromo-2,3-bis(4-hydroxyphenyl)pentane ([77Br]bromonorhexestrol), two gamma-emitting estrogens that show receptor-mediated uptake by target tissues in vivo” (1982)

Tests used:
Type in all cases: functional
[1] = Spleen/blood distribution ratio was determined immature female rats at 1 hr
In short: (§1)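 Immature (25 day) female Sprague-Dawley rats (ca. 50 g) were dosed iv (jugular or tail vein) in ethanol plus 0.9% NaCl/rat serum (1:1). Doses were 2 μCi of [125I]iodonorhexestrol (≤15 pmol/dose), or 2 μCi each of [77Br]bromonorhexestrol (≤1.25 pmol/dose) and 16α-[125I]iodoestradiol (2 pmol/dose). Rats were killed at 1, 3 or 6 h; blood and tissues were weighed and γ-counted. Thyroid weight assumed 0.005 g/100 g body weight. Mean ± SD.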

[2] = Spleen/blood distribution ratio was determined immature female rats at 3h; in short: as §1
[3] = Esophagus/blood distribution ratio was determined in immature female rats at 1 hr with unlabeled estradiol
In short: (§2)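 Immature (25-day, ca. 50 g) Sprague-Dawley female rats received an iv injection (jugular or tail vein) of HPLC-purified tracer in ethanol plus 0.9% NaCl/rat serum 1:1. Doses were 2 μCi [125I]iodo tracer (≤15 pmol), or 2 μCi [77Br]bromo tracer (≤1.25 pmol) with 2 μCi 16α-[125I]iodoestradiol. Animals were killed at 1 h; blood and tissues were weighed and γ-counted. Blocking: coinjected unlabeled estradiol, 9 μg (iodo) or 18 μg (bromo). Mean ± SD.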

[4] = Esophagus/blood distribution ratio was determined in immature female rats at 3h
In short: (§3)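 Dual-label study in immature 25-day female Sprague-Dawley rats (ca. 50 g). Each received 2 μCi [77Br]bromo tracer (≤1.25 pmol/dose) and 2 μCi 16α-[125I]iodoestradiol (2 pmol/dose) by tail or jugular vein, in ethanol diluted with saline/rat serum 1:1. Rats were killed at 3 or 6 h; blood and 11 tissues were weighed and counted. Five rats per time point; mean ± SD.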

[5] = Esophagus/blood distribution ratio was determined in immature female rats at 6 hr; in short: as §3
[6] = Muscle/blood distribution ratio was determined immature female rats at 1 hr with unlabeled estradiol; in short: as §2
[7] = Muscle/blood distribution ratio was determined in immature female rats at 1 hr; in short: as §2
[8] = Muscle/blood distribution ratio was determined in immature female rats at 3h; in short: as §3
[9] = Thyroid/blood distribution ratio was determined in immature female rats at 3h; in short: as §1
[10] = Thyroid/blood distribution ratio was determined in immature female rats at 6 hr; in short: as §1
[11] = Kidney/blood distribution ratio was determined in immature female rats at 6 hr; in short: as §3
[12] = Liver/blood distribution ratio was determined in immature female rats at 1 hr; in short: as §2
[13] = Liver/blood distribution ratio was determined in immature female rats at 1 hr with unlabeled estradiol; in short: as §2
[14] = Liver/blood distribution ratio was determined in immature female rats at 3h; in short: as §3
[15] = Liver/blood distribution ratio was determined in immature female rats at 6 hr; in short: as §3
[16] = Lung/blood distribution ratio was determined in immature female rats at 1 hr; in short: as §2
[17] = Lung/blood distribution ratio was determined in immature female rats at 3h; in short: as §3
[18] = Lung/blood distribution ratio was determined in immature female rats at 6 hr; in short: as §3
[19] = Spleen/blood distribution ratio was determined immature female rats at 6 hr; in short: as §1
[20] = Spleen/blood distribution ratio was determined in immature female rats at 1 hr with unlabeled estradiol
[21] = Kidney/blood distribution ratio was determined in immature female rats at 1 hr; in short: as §2
[22] = Kidney/blood distribution ratio was determined in immature female rats at 1 hr with unlabeled estradiol; in short: as §2
[23] = Tissue/blood distribution ratio was measured in immature female rats at 1 hr; in short: as §1
[24] = Tissue/blood distribution ratio was measured in immature female rats at 1h, unlabeled estradiol (18 microg) coinjected
In short: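 Immature female rats given iv [77Br]bromonorhexestrol with 16α-[125I]iodoestradiol (2 μCi each) plus 18 μg unlabeled estradiol coinjected; killed at 1 h. Tissue and blood were weighed and counted, and tissue-to-blood radioactivity ratios were computed; 5 animals, mean ± SD.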

[25] = Tissue/blood distribution ratio was measured in immature female rats at 3h; in short: as §1
[26] = Tissue/blood distribution ratio was measured in immature female rats at 6 hr; in short: as §1
[27] = Thyroid/blood distribution ratio was determined in immature female rats at 1 hr; in short: as §1
[28] = Thyroid/blood distribution ratio was determined in immature female rats at 1 hr with unlabeled estradiol
In short: (§4)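 Same iv biodistribution in immature female rats, killed at 1 h, with unlabeled estradiol coinjected to block receptor uptake: 9 μg with [125I]iodonorhexestrol (3 rats), 18 μg with the [77Br]bromonorhexestrol/16α-[125I]iodoestradiol pair (5 rats). Tissue and blood radioactivity were counted as % injected dose/g and tissue-to-blood ratio.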

[29] = Uterus/blood distribution ratio was measured in immature female rats at 1 hr; in short: as §1
[30] = Uterus/blood distribution ratio was measured in immature female rats at 3h; in short: as §1
[31] = Uterus/blood distribution ratio was measured in immature female rats at 6 hr; in short: as §1
[32] = Kidney/blood distribution ratio was determined in immature female rats at 3h; in short: as §3
[33] = Muscle/blood distribution ratio was determined in immature female rats at 6 hr; in short: as §3
[34] = Uterus/blood distribution of compound was measured in immature female rats at 1 hr with unlabeled estradiol; in short: as §4
[35] = organism: Rattus norvegicus; test: Percent injected dose per gram Muscle at 1 hr; in short: as §2
[36] = organism: Rattus norvegicus; test: Percent injected dose per gram Uterus at 3h; in short: as §3
[37] = organism: Rattus norvegicus; test: Percent injected dose per gram kidney at 6 hr; in short: as §3
[38] = organism: Rattus norvegicus; test: Percent injected dose per gram spleen at 6 hr; in short: as §1
[39] = Lung/blood distribution ratio was determined in immature female rats at 1 hr with unlabeled estradiol; in short: as §2
[40] = Esophagus/blood distribution ratio was determined in immature female rats at 1 hr; in short: as §2

For `C[C@]12CC[C@@H]3c4ccc(O)cc4CC[C@H]3[C@@H]1C[C@@H](I)[C@@H]2O`, the Ratio [1] was 0.46, the Ratio [2] was 0.27 and the Ratio [3] was 0.95. The Ratio [4] was 0.47, the Ratio [5] was 0.76 and the Ratio [6] was 0.5. The Ratio [7] was 0.42, the Ratio [8] was 0.25 and the Ratio [9] was 192.8. The Ratio [10] was 472.6, the Ratio [11] was 3.49 and the Ratio [12] was 3.55. The Ratio [13] was 3.95, the Ratio [14] was 4.76 and the Ratio [15] was 6.28. The Ratio [16] was 0.86, the Ratio [17] was 0.67 and the Ratio [18] was 0.93. For the same molecule, the Ratio [19] was 0.35, the Ratio [20] was 0.67 and the Ratio [21] was 2. The Ratio [22] was 1.4, the Ratio [23] was 1 and the Ratio [24] was 1. It also gave a Ratio [25] of 1, a Ratio [26] of 1 and a Ratio [27] of 30.8. It also gave a Ratio [28] of 44.5, a Ratio [29] of 9.54 and a Ratio [30] of 7.36. It also gave a Ratio [31] of 9.14, a Ratio [32] of 1.83 and a Ratio [33] of 0.27. It also gave a Ratio [34] of 1.37, an Injected dose [35] of 0.53% and an Injected dose [36] of 6.83%. It also gave an Injected dose [37] of 0.4%, an Injected dose [38] of 0.08% and a Ratio [39] of 1.08. It also gave a Ratio [40] of 0.62.
